Lung fibro prol: blocks proliferation of human lung fibroblasts | viability, % at 10 µM | AID 719 | hit rate 1.1% among 85,000 | LL 47 human lung fibroblast viability, ATP luminescence; active compounds read low;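 active = viability at or below 50% in the single dose screen; inactive = viability above 50%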;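 also: compound exposure lasted 72 h before the ATP readout; 100% = median luminescence of untreated cell-only wells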
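Test system: LL 47 human lung fibroblasts / Incubation: 72 h compound exposure at 37 °C after overnight plating / Technique: luminescent ATP detection, CellTiter-Glo / Compound dosing: 0.1% DMSO in all compound wells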
Jurkat tox 60K: cytotoxicity toward Jurkat cells; AID 463; hit rate 1.2% among 56,000; Jurkat E6.1 viability, ATP luminescence, 48 h; inhibition, % at 4 µM;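 active = inhibition above the mean inhibition of all tested compounds plus 3 SD, cut at about 28% in these data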
H69AR growth 86K: growth inhibitors of human H69AR lung tumor cells | H69AR lung tumor viability, ATP luminescence, 72 h; active compounds read low | viability, % at 10 µM | AID 598 | hit rate 6% among 85,000;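 active = viability at or below 40%; inactive = viability above 40%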;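 also: multidrug resistant small cell line overexpressing MRP-1 efflux transporter; 100% = mean luminescence of untreated control wells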
HUVEC prolif 384: blocks proliferation of human endothelial cells; HUVEC proliferation, CellTiter-Glo luminescence, 72 h; active compounds read low; viability, % at 10 µM (by protocol); hit rate 1.1% among 86,000;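 active = viability at or below 30%; inactive = viability above 30%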;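 also: 100% = median luminescence of DMSO-only cell control wells on each plate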
An asterisk follows results filed as active. Sampled rows, rich in hits. Any-hit rate of the full collection: about 6.6%.

`N#CC1=C(N)Oc2cc(O)ccc2C1c1ccncc1` (centres undefined) gave Lung fibro prol 100, Jurkat tox 60K -2, H69AR growth 86K 85 and HUVEC prolif 384 95.
For C=CCNC(=S)NNC(=O)C(CCCC)CC(C)(C)O (centres undefined) the results were Lung fibro prol 95, H69AR growth 86K 100 and HUVEC prolif 384 109.
Screening CCSc1nc(N)c(C#N)c(-c2ccco2)c1C#N returned Lung fibro prol 84, H69AR growth 86K 32* and HUVEC prolif 384 80.
Screening Cc1ccc(-n2nc(C)c(C3C(C#N)=C(N)OC4=C3C(=O)CCC4)c2Cl)cc1 (centres undefined) returned Lung fibro prol 92, Jurkat tox 60K 3, H69AR growth 86K 51 and HUVEC prolif 384 91.
For CC(C)Oc1ccc(/C(O)=C2/C(=O)C(=O)N(CCCN3CCOCC3)C2c2ccncc2)cc1 (centres undefined) the results were Lung fibro prol 105, Jurkat tox 60K 6, H69AR growth 86K 102 and HUVEC prolif 384 97.
For Cc1ccc2nc(C)/c(=N\O)c(C)nc2c1 the results were Lung fibro prol 98, H69AR growth 86K 6.8* and HUVEC prolif 384 93.
`O=C1N(Nc2ccccc2)C(c2ccc(Br)cc2)C12CCCCC2` (centres undefined) gave Lung fibro prol 78, H69AR growth 86K 19* and HUVEC prolif 384 49.
For COC(=O)c1scc(C)c1NC(=O)C1CCCCC1 the results were Lung fibro prol 94, H69AR growth 86K 93 and HUVEC prolif 384 102.
For CCOc1nc(-c2ccccc2)ccc1-c1noc(-c2ccc(OC)c(OC)c2)n1 the results were Lung fibro prol 99, H69AR growth 86K 32* and HUVEC prolif 384 71.
Screening CC(C)(C)OC(=O)N[C@@H](Cc1ccccc1)c1nnc(S(=O)(=O)Cc2cccc(F)c2)o1 returned Lung fibro prol 20*, Jurkat tox 60K 20, H69AR growth 86K 1.0* and HUVEC prolif 384 56.
COC(=O)C(C)Sc1nc2c([nH]c3ccccc32)c(=O)n1C (centres undefined) was read as Lung fibro prol 99, H69AR growth 86K 39* and HUVEC prolif 384 82.
Screening O=C(NCc1ccco1)c1nc2c(nnn2Cc2ccccc2Cl)c(=O)[nH]1 returned Lung fibro prol 31*, H69AR growth 86K 25* and HUVEC prolif 384 14*.
For Cc1cc(C(=O)N2CCN(c3cccc(Cl)c3)CC2)c(C)o1 the results were Lung fibro prol 73, Jurkat tox 60K 75*, H69AR growth 86K 16* and HUVEC prolif 384 58.
`CCOC(=O)c1ccc(N=c2sc(C(=O)OC)cc(=O)n2C2CC2)cc1` gave Lung fibro prol 94, Jurkat tox 60K 2, H69AR growth 86K 34* and HUVEC prolif 384 49.
Screening CC1CCN(CCC(=O)Nc2ccc3c(c2)CCC3)CC1 returned Lung fibro prol 99, H69AR growth 86K 90 and HUVEC prolif 384 91.
Cc1ccc(C2C(C#N)=C(N)Oc3c2sc2ccccc32)o1 (centres undefined) was read as Lung fibro prol 58, Jurkat tox 60K -5, H69AR growth 86K 13* and HUVEC prolif 384 41.
CCCCN(C(=O)c1ccc(Cl)cc1)C1CC2CCC(C1)N2C (centres undefined) was read as Lung fibro prol 90, Jurkat tox 60K 0, H69AR growth 86K 36* and HUVEC prolif 384 87.
`CCOc1ccc(C(=O)Nc2ccc(NC(=O)c3ccco3)c(Cl)c2)cc1Cl` gave Lung fibro prol 66, H69AR growth 86K 14* and HUVEC prolif 384 31.
C=CCn1c(SCC(=O)Nc2c(C)n(C)n(-c3ccccc3)c2=O)nc2sc(C)c(-c3ccccc3)c2c1=O was read as Lung fibro prol 99, H69AR growth 86K 61 and HUVEC prolif 384 74.
For COc1ccc(N2CCn3c2nc2c3c(=O)n(CCc3ccccc3)c(=O)n2C)cc1 the results were Lung fibro prol 95, Jurkat tox 60K 5, H69AR growth 86K 90 and HUVEC prolif 384 81.
CCN(CC)CCNC(=O)c1c(C)n(-c2ccccc2)c2cc(Br)c(OC)cc12 was read as Lung fibro prol 56, H69AR growth 86K 25* and HUVEC prolif 384 6.1*.
For COc1ccc(CN(C(C)=O)c2cccc(C)c2C)cc1 the results were Lung fibro prol 82, Jurkat tox 60K 32, H69AR growth 86K 19* and HUVEC prolif 384 58.
CCC(=O)n1nc(NCc2ccccc2OC)nc1NCc1ccccc1OC was read as Lung fibro prol 88, Jurkat tox 60K -5, H69AR growth 86K 99 and HUVEC prolif 384 78.
Screening Cc1cccc(-c2nnc3n2N=C(c2ccc(Br)cc2)CS3)c1 returned Lung fibro prol 78, H69AR growth 86K 52 and HUVEC prolif 384 72.
Screening Nc1nc(-c2ccccc2)cc(-c2ccccc2O)n1 returned Lung fibro prol 81, Jurkat tox 60K 11, H69AR growth 86K 42 and HUVEC prolif 384 17*.
For COc1cccc(/C=N/n2c(SC)nnc2-c2ccccc2)c1O the results were Lung fibro prol 89, Jurkat tox 60K 68*, H69AR growth 86K 23* and HUVEC prolif 384 51.
Screening COC(=O)c1[nH]c2cc(OC)ccc2c1NC(=O)c1nonc1C returned Lung fibro prol 88, H69AR growth 86K 30* and HUVEC prolif 384 90.
Screening CC(C)Nc1c(N)c(=O)oc2ccccc12 returned Lung fibro prol 96, Jurkat tox 60K 0, H69AR growth 86K 86 and HUVEC prolif 384 93.
For O=C(/C=C/c1ccccc1)c1ccccc1 the results were Lung fibro prol 86, H69AR growth 86K 1.5* and HUVEC prolif 384 78.
COC(=O)CCC(=O)Nc1sc(C)c(C)c1C(N)=O was read as Lung fibro prol 98, Jurkat tox 60K 1, H69AR growth 86K 19* and HUVEC prolif 384 85.
O=C(COn1nnc2ccc(Cl)cc21)NC12CC3CC(CC(C3)C1)C2 was read as Lung fibro prol 94, H69AR growth 86K 95 and HUVEC prolif 384 91.
CCOC(=O)CC(=O)CSc1nc(C)cc(C)c1C#N was read as Lung fibro prol 98, H69AR growth 86K 89 and HUVEC prolif 384 95.
COc1ccc(CCNC(=O)c2nonc2N)cc1OC was read as Jurkat tox 60K 2, H69AR growth 86K 102 and HUVEC prolif 384 93.
For CCOc1cccc2cc(C(=O)Nc3nccs3)c(=O)oc12 the results were Jurkat tox 60K -2.
For Cn1c(SCC(=O)Nc2ccc3c(c2)OCCO3)nnc1-c1ccccn1 the results were Lung fibro prol 104, Jurkat tox 60K -1, H69AR growth 86K 88 and HUVEC prolif 384 97.
For CCCS(=O)(=O)c1c(S(=O)(=O)CCC)c2cc(CC)ccn2c1C(=O)OC the results were Lung fibro prol 91, Jurkat tox 60K 15, H69AR growth 86K 24* and HUVEC prolif 384 103.
Screening CCn1c(SCC(=O)O)nnc1C1CCCCC1 returned Lung fibro prol 102, Jurkat tox 60K -2, H69AR growth 86K 112 and HUVEC prolif 384 88.

Source: PubChem
